Calls of active or inactive are those of the source. The calls are words filed in the database; no cut-off is given here.
What was measured:
Echinochloa crus-galli [1] = experiment: Inhibition of stem growth of Echinochloa crus-galli at 100 mg/L; assay type: functional
Method in brief: (§1)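 Seeds of each species were grown in Petri dishes with 10 seeds per dish, at 28 °C, 70–80% RH, 16:8 h light:dark photoperiod and 3000 lx light for 5 days. Root and stem lengths were measured for the 10 seeds and averaged. Each test and its controls were run in three replicates, and the data were given probit analysis.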

Triticum aestivum [2] = experiment: Herbicidal activity against Triticum aestivum at 450 g ai/ha in greenhouse in vivo test; assay type: functional, organism-based
Radish [3] = experiment: Inhibition of root growth of Raphanus sativus at 100 mg/L; assay type: functional; method in brief: as §1
Aphis = experiment: Insecticidal activity against Aphis medicagini at 250 mg/L; assay type: functional
Method in brief: (§2)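 Groups of 10 of each species were placed in glass Petri dishes and sprayed with test solution using a Potter sprayer. After air-drying, they were held under normal rearing conditions. Mortality at 72 h was taken from the number and size of live larvae relative to untreated controls.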

Echinochloa crus-galli [4] = experiment: Inhibition of root growth of Echinochloa crus-galli at 100 mg/L; assay type: functional; method in brief: as §1
Sorghum bicolor [5] = experiment: Inhibition of root growth of Sorghum bicolor at 100 mg/L; assay type: functional; method in brief: as §1
Echinochloa crus-galli [6] = experiment: Herbicidal activity against Echinochloa crus-galli at 450 g ai/ha in greenhouse in vivo test; assay type: functional, organism-based
Radish [7] = experiment: Herbicidal activity against Raphanus sativus at 450 g ai/ha in greenhouse in vivo test; assay type: functional, organism-based
Triticum aestivum [8] = experiment: Inhibition of root growth of Triticum aestivum at 100 mg/L; assay type: functional; method in brief: as §1
Cucumis sativus [9] = experiment: Inhibition of stem growth of Cucumis sativus at 100 mg/L; assay type: functional; method in brief: as §1
Cucumis sativus [10] = experiment: Herbicidal activity against Cucumis sativus at 450 g ai/ha in greenhouse in vivo test; assay type: functional, organism-based
Triticum aestivum [11] = experiment: Inhibition of stem growth of Triticum aestivum at 100 mg/L; assay type: functional; method in brief: as §1
Cucumis sativus [12] = experiment: Inhibition of root growth of Cucumis sativus at 100 mg/L; assay type: functional; method in brief: as §1
Sorghum bicolor [13] = experiment: Herbicidal activity against Sorghum bicolor at 450 g ai/ha in greenhouse in vivo test; assay type: functional, organism-based
[14] = test system: Brassica rapa subsp. oleifera; experiment: Inhibition of root growth of Brassica campestris at 100 mg/L; assay type: functional; method in brief: as §1
Sorghum bicolor [15] = experiment: Inhibition of stem growth of Sorghum bicolor at 100 mg/L; assay type: functional; method in brief: as §1
Tetranychus cinnabarinus = experiment: Insecticidal activity against Tetranychus cinnabarinus at 250 mg/L; assay type: functional; method in brief: as §2
[16] = test system: Brassica rapa subsp. oleifera; experiment: Inhibition of stem growth of Brassica campestris at 100 mg/L; assay type: functional; method in brief: as §1
Radish [17] = experiment: Inhibition of stem growth of Raphanus sativus at 100 mg/L; assay type: functional; method in brief: as §1
[18] = test system: Brassica rapa subsp. oleifera; experiment: Herbicidal activity against Brassica campestris at 450 g ai/ha in greenhouse in vivo test; assay type: functional, organism-based

## CCOC(=O)CSc1nnc(Cn2nnn(-c3ccc(Cl)cc3)c2=O)s1
Echinochloa crus-galli [1]
  inhibition at 100 µg/mL: 0%
Triticum aestivum [2]
  Activity: inactive
Radish [3]
  inhibition at 100 µg/mL: 70%
Aphis
  Activity: 0%
Echinochloa crus-galli [4]
  inhibition at 100 µg/mL: 0%
Sorghum bicolor [5]
  inhibition at 100 µg/mL: 30%
Echinochloa crus-galli [6]
  Activity: inactive
Radish [7]
  Activity: inactive
Triticum aestivum [8]
  inhibition at 100 µg/mL: 50%
Cucumis sativus [9]
  inhibition at 100 µg/mL: 30%
Cucumis sativus [10]
  Activity: inactive
Triticum aestivum [11]
  inhibition at 100 µg/mL: 60%
Cucumis sativus [12]
  inhibition at 100 µg/mL: 50%
Sorghum bicolor [13]
  Activity: inactive
[14]
  inhibition at 100 µg/mL: 70%
Sorghum bicolor [15]
  inhibition at 100 µg/mL: 50%
Tetranychus cinnabarinus
  Activity: 80%
[16]
  inhibition at 100 µg/mL: 50%
Radish [17]
  inhibition at 100 µg/mL: 60%
[18]
  Activity: inactive

## O=c1c(Cn2nnn(-c3ccc(Cl)cc3)c2=O)coc2ccccc12
Echinochloa crus-galli [1]
  inhibition at 100 µg/mL: 0%
Triticum aestivum [2]
  Activity: inactive
Radish [3]
  inhibition at 100 µg/mL: 0%
Aphis
  Activity: 1.7%
Echinochloa crus-galli [4]
  inhibition at 100 µg/mL: 0%
Sorghum bicolor [5]
  inhibition at 100 µg/mL: 0%
Echinochloa crus-galli [6]
  Activity: inactive
Radish [7]
  Activity: inactive
Triticum aestivum [8]
  inhibition at 100 µg/mL: 0%
Cucumis sativus [9]
  inhibition at 100 µg/mL: 0%
Cucumis sativus [10]
  Activity: inactive
Triticum aestivum [11]
  inhibition at 100 µg/mL: 30%
Cucumis sativus [12]
  inhibition at 100 µg/mL: 0%
Sorghum bicolor [13]
  Activity: inactive
[14]
  inhibition at 100 µg/mL: 0%
Sorghum bicolor [15]
  inhibition at 100 µg/mL: 0%
Tetranychus cinnabarinus
  Activity: 100%
[16]
  inhibition at 100 µg/mL: 0%
Radish [17]
  inhibition at 100 µg/mL: 0%
[18]
  Activity: inactive

## CCCSc1nnc(Cn2nnn(-c3ccc(Cl)cc3)c2=O)s1
Echinochloa crus-galli [1]
  inhibition at 100 µg/mL: 80%
Triticum aestivum [2]
  Activity: inactive
Radish [3]
  inhibition at 100 µg/mL: 70%
Aphis
  Activity: 0%
Echinochloa crus-galli [4]
  inhibition at 100 µg/mL: 80%
Sorghum bicolor [5]
  inhibition at 100 µg/mL: 80%
Echinochloa crus-galli [6]
  Activity: inactive
Radish [7]
  Activity: inactive
Triticum aestivum [8]
  inhibition at 100 µg/mL: 70%
Cucumis sativus [9]
  inhibition at 100 µg/mL: 70%
Cucumis sativus [10]
  Activity: inactive
Triticum aestivum [11]
  inhibition at 100 µg/mL: 70%
Cucumis sativus [12]
  inhibition at 100 µg/mL: 50%
Sorghum bicolor [13]
  Activity: inactive
[14]
  inhibition at 100 µg/mL: 70%
Sorghum bicolor [15]
  inhibition at 100 µg/mL: 0%
Tetranychus cinnabarinus
  Activity: 0%
[16]
  inhibition at 100 µg/mL: 60%
Radish [17]
  inhibition at 100 µg/mL: 70%
[18]
  Activity: inactive

## COc1cccc(Cn2nnn(-c3ccc(Cl)cc3)c2=O)c1
Echinochloa crus-galli [1]
  inhibition at 100 µg/mL: 0%
Triticum aestivum [2]
  Activity: inactive
Radish [3]
  inhibition at 100 µg/mL: 0%
Aphis
  Activity: 3.3%
Echinochloa crus-galli [4]
  inhibition at 100 µg/mL: 0%
Sorghum bicolor [5]
  inhibition at 100 µg/mL: 0%
Echinochloa crus-galli [6]
  Activity: inactive
Radish [7]
  Activity: inactive
Triticum aestivum [8]
  inhibition at 100 µg/mL: 0%
Cucumis sativus [9]
  inhibition at 100 µg/mL: 0%
Cucumis sativus [10]
  Activity: inactive
Triticum aestivum [11]
  inhibition at 100 µg/mL: 0%
Cucumis sativus [12]
  inhibition at 100 µg/mL: 0%
Sorghum bicolor [13]
  Activity: inactive
[14]
  inhibition at 100 µg/mL: 0%
Sorghum bicolor [15]
  inhibition at 100 µg/mL: 0%
Tetranychus cinnabarinus
  Activity: 0%
[16]
  inhibition at 100 µg/mL: 0%
Radish [17]
  inhibition at 100 µg/mL: 0%
[18]
  Activity: inactive

## CCOC(=O)CSc1nnc(Cn2nnn(-c3ccc(Cl)cc3)c2=O)o1
Echinochloa crus-galli [1]
  inhibition at 100 µg/mL: 0%
Triticum aestivum [2]
  Activity: inactive
Radish [3]
  inhibition at 100 µg/mL: 50%
Aphis
  Activity: 0%
Echinochloa crus-galli [4]
  inhibition at 100 µg/mL: 0%
Sorghum bicolor [5]
  inhibition at 100 µg/mL: 0%
Echinochloa crus-galli [6]
  Activity: inactive
Radish [7]
  Activity: inactive
Triticum aestivum [8]
  inhibition at 100 µg/mL: 0%
Cucumis sativus [9]
  inhibition at 100 µg/mL: 0%
Cucumis sativus [10]
  Activity: inactive
Triticum aestivum [11]
  inhibition at 100 µg/mL: 0%
Cucumis sativus [12]
  inhibition at 100 µg/mL: 0%
Sorghum bicolor [13]
  Activity: inactive
[14]
  inhibition at 100 µg/mL: 50%
Sorghum bicolor [15]
  inhibition at 100 µg/mL: 0%
Tetranychus cinnabarinus
  Activity: 2.9%
[16]
  inhibition at 100 µg/mL: 60%
Radish [17]
  inhibition at 100 µg/mL: 0%
[18]
  Activity: inactive

## CO/C=C\C(C(=O)OC)c1ccccc1CSc1nnc(Cn2nnn(-c3ccc(Cl)cc3)c2=O)s1 (stereo not given)
Echinochloa crus-galli [1]
  inhibition at 100 µg/mL: 0%
Triticum aestivum [2]
  Activity: inactive
Radish [3]
  inhibition at 100 µg/mL: 60%
Aphis
  Activity: 2.9%
Echinochloa crus-galli [4]
  inhibition at 100 µg/mL: 30%
Sorghum bicolor [5]
  inhibition at 100 µg/mL: 60%
Echinochloa crus-galli [6]
  Activity: inactive
Radish [7]
  Activity: inactive
Triticum aestivum [8]
  inhibition at 100 µg/mL: 0%
Cucumis sativus [9]
  inhibition at 100 µg/mL: 30%
Cucumis sativus [10]
  Activity: inactive
Triticum aestivum [11]
  inhibition at 100 µg/mL: 40%
Cucumis sativus [12]
  inhibition at 100 µg/mL: 30%
Sorghum bicolor [13]
  Activity: inactive
[14]
  inhibition at 100 µg/mL: 30%
Sorghum bicolor [15]
  inhibition at 100 µg/mL: 0%
Tetranychus cinnabarinus
  Activity: 0%
[16]
  inhibition at 100 µg/mL: 30%
Radish [17]
  inhibition at 100 µg/mL: 30%
[18]
  Activity: inactive

## O=c1n(Cc2nnc(SCc3cccc(F)c3)s2)nnn1-c1ccc(Cl)cc1
Echinochloa crus-galli [1]
  inhibition at 100 µg/mL: 70%
Triticum aestivum [2]
  Activity: inactive
Radish [3]
  inhibition at 100 µg/mL: 50%
Aphis
  Activity: 0%
Echinochloa crus-galli [4]
  inhibition at 100 µg/mL: 50%
Sorghum bicolor [5]
  inhibition at 100 µg/mL: 40%
Echinochloa crus-galli [6]
  Activity: inactive
Radish [7]
  Activity: inactive
Triticum aestivum [8]
  inhibition at 100 µg/mL: 40%
Cucumis sativus [9]
  inhibition at 100 µg/mL: 30%
Cucumis sativus [10]
  Activity: inactive
Triticum aestivum [11]
  inhibition at 100 µg/mL: 70%
Cucumis sativus [12]
  inhibition at 100 µg/mL: 30%
Sorghum bicolor [13]
  Activity: inactive
[14]
  inhibition at 100 µg/mL: 40%
Sorghum bicolor [15]
  inhibition at 100 µg/mL: 40%
Tetranychus cinnabarinus
  Activity: 2.9%
[16]
  inhibition at 100 µg/mL: 0%
Radish [17]
  inhibition at 100 µg/mL: 50%
[18]
  Activity: inactive

## Cc1ccccc1Cn1nnn(-c2ccc(Cl)cc2)c1=O
Echinochloa crus-galli [1]
  inhibition at 100 µg/mL: 0%
Triticum aestivum [2]
  Activity: inactive
Radish [3]
  inhibition at 100 µg/mL: 0%
Aphis
  Activity: 21.7%
Echinochloa crus-galli [4]
  inhibition at 100 µg/mL: 0%
Sorghum bicolor [5]
  inhibition at 100 µg/mL: 0%
Echinochloa crus-galli [6]
  Activity: inactive
Radish [7]
  Activity: inactive
Triticum aestivum [8]
  inhibition at 100 µg/mL: 0%
Cucumis sativus [9]
  inhibition at 100 µg/mL: 0%
Cucumis sativus [10]
  Activity: inactive
Triticum aestivum [11]
  inhibition at 100 µg/mL: 30%
Cucumis sativus [12]
  inhibition at 100 µg/mL: 0%
Sorghum bicolor [13]
  Activity: inactive
[14]
  inhibition at 100 µg/mL: 0%
Sorghum bicolor [15]
  inhibition at 100 µg/mL: 0%
Tetranychus cinnabarinus
  Activity: 2.9%
[16]
  inhibition at 100 µg/mL: 0%
Radish [17]
  inhibition at 100 µg/mL: 0%
[18]
  Activity: inactive

## O=c1c(Cn2nnn(-c3ccccc3Cl)c2=O)coc2ccccc12
Echinochloa crus-galli [1]
  inhibition at 100 µg/mL: 0%
Triticum aestivum [2]
  Activity: inactive
Radish [3]
  inhibition at 100 µg/mL: 50%
Aphis
  Activity: 13.3%
Echinochloa crus-galli [4]
  inhibition at 100 µg/mL: 0%
Sorghum bicolor [5]
  inhibition at 100 µg/mL: 50%
Echinochloa crus-galli [6]
  Activity: inactive
Radish [7]
  Activity: inactive
Triticum aestivum [8]
  inhibition at 100 µg/mL: 0%
Cucumis sativus [9]
  inhibition at 100 µg/mL: 0%
Cucumis sativus [10]
  Activity: inactive
Triticum aestivum [11]
  inhibition at 100 µg/mL: 30%
Cucumis sativus [12]
  inhibition at 100 µg/mL: 0%
Sorghum bicolor [13]
  Activity: inactive
[14]
  inhibition at 100 µg/mL: 50%
Sorghum bicolor [15]
  inhibition at 100 µg/mL: 30%
Tetranychus cinnabarinus
  Activity: 2.9%
[16]
  inhibition at 100 µg/mL: 30%
Radish [17]
  inhibition at 100 µg/mL: 30%
[18]
  Activity: inactive

## Cc1ccccc1CSc1nnc(Cn2nnn(-c3ccc(Cl)cc3)c2=O)s1
Echinochloa crus-galli [1]
  inhibition at 100 µg/mL: 70%
Triticum aestivum [2]
  Activity: inactive
Radish [3]
  inhibition at 100 µg/mL: 40%
Aphis
  Activity: 0%
Echinochloa crus-galli [4]
  inhibition at 100 µg/mL: 60%
Sorghum bicolor [5]
  inhibition at 100 µg/mL: 0%
Echinochloa crus-galli [6]
  Activity: inactive
Radish [7]
  Activity: inactive
Triticum aestivum [8]
  inhibition at 100 µg/mL: 60%
Cucumis sativus [9]
  inhibition at 100 µg/mL: 0%
Cucumis sativus [10]
  Activity: inactive
Triticum aestivum [11]
  inhibition at 100 µg/mL: 60%
Cucumis sativus [12]
  inhibition at 100 µg/mL: 0%
Sorghum bicolor [13]
  Activity: inactive
[14]
  inhibition at 100 µg/mL: 50%
Sorghum bicolor [15]
  inhibition at 100 µg/mL: 30%
Tetranychus cinnabarinus
  Activity: 0%
[16]
  inhibition at 100 µg/mL: 30%
Radish [17]
  inhibition at 100 µg/mL: 40%
[18]
  Activity: inactive

Reference: ChEMBL document CHEMBL1142895, “Discovery of a new insecticide lead by optimizing a target-diverse scaffold: tetrazolinone derivatives” (2007)
